Experiment [1] is described as follows: Cytotoxicity against human HuH7 cells […] by MTT assay. Type of experiment: cell-based. As to conditions: Huh-7. The procedure, abridged: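 Huh-7 MTT assay: after sample treatment, MTT (5.0 mg/mL stock in saline) added for 90 min at 37 °C. Plate centrifuged at 300 × g for 5 min and supernatant removed. Cells solubilized in 0.040 N HCl in 2-propanol. Absorbance read at 590 nm; survival (%) calculated relative to untreated control.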
For orientation: Tetrazolium dyes change colour on reduction, which living cells bring about.

Experiment [2] deals with Jurkat. As to the kind of experiment: Cytotoxicity against human Jurkat cells after 48 hrs by MTT assay. Type of experiment: cell-based. The procedure, abridged:
(§1)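 Cells grown exponentially in RPMI-1640 with 10% FBS, penicillin and streptomycin at 37 °C, 5.0% CO2. Seeding: HCT-15 at 1.0 × 10^4 cells/well, Jurkat at 2.0 × 10^4 cells/well. Samples added in MeOH and incubated 48 h at 37 °C. MTT and lysis solution (40% DMF, 20% SDS, 2.0% acetic acid, 0.030% HCl) added, then shaken overnight at room temperature. Read at 570 nm.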

For experiment [3], the target named is T1, Tyrosine-protein phosphatase non-receptor type 1 (Homo sapiens, UniProt P18031).
T1 sequence (P18031 whole entry): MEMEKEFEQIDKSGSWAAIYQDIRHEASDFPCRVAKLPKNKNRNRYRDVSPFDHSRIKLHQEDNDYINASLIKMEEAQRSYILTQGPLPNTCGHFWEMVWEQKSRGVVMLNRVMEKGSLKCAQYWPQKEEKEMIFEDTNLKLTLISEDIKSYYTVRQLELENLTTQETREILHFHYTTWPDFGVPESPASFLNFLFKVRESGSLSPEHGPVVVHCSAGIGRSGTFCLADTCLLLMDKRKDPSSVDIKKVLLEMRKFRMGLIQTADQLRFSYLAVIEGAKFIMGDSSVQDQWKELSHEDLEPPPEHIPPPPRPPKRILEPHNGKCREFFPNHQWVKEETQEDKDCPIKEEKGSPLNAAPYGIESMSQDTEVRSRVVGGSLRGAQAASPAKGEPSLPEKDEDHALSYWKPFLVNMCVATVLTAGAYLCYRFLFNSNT
In words: Inhibition of PTP1B (unknown origin) using pNPP as substrate incubated for 10 mins prior to substrate addition measured after 30 mins by microplate reader analysis.

Experiment [4] is described as follows: Cytotoxicity against human HCT15 cells after 48 hrs by MTT assay. To be noted: HCT-15, 48 h. Type of experiment: cell-based. The procedure, abridged:
as §1

By IC50 is commonly meant the concentration at which inhibition is half-maximal. High values mean lower potency, low ones higher potency.

For the molecule `CC1=C[C@@H]2CC(C)(C)[C@H]1C[C@@H](O)c1ccoc12`, the IC50 was over 100 µM in experiment [1], over 40 µM in experiment [2], over 40 µM in experiment [3] and over 40 µM in experiment [4].
`CC1=C[C@@H]2CC(C)(C)[C@H]1C[C@@H](O)C1=CC(=O)O[C@H]12`: the IC50 in experiment [2], in experiment [3] and in experiment [4] was over 40 µM in each case.
As for `CO[C@@]12OC(=O)C=C1[C@H](O)C[C@H]1C(C)=C[C@@H]2CC1(C)C`, the half-inhibitory concentration (IC50) in experiment [2], in experiment [3] and in experiment [4] was over 35 µM throughout.
Consider `C=C/C=C1/CO[C@]2(OC)CC[C@@H](O)[C@@H](O)[C@@H]12`, for which the IC50 in experiment [2], in experiment [3] and in experiment [4] was over 40 µM throughout.
For `C=C/C=C(/CO)c1cc(O)ccc1O`, the half-maximal inhibitory concentration (IC50) in experiment [2], in experiment [3] and in experiment [4] was over 50 µM throughout.
In the case of `CC1=C[C@@H]2CC(C)(C)[C@H]1/C=C\c1ccoc12` [REL-DEHYDROEURYSPONGIN A], the IC50 in experiment [1] is over 100 µM; in experiment [2], over 45 µM; in experiment [4], over 45 µM.

Source of the values: ChEMBL document CHEMBL3397022, “Absolute structures and bioactivities of euryspongins and eurydiene obtained from the marine sponge Euryspongia sp. collected at Iriomote Island” (Bioorg Med Chem, 2015).
